Experimental data as given in ChEMBL document CHEMBL4480412, “Deleting a Chromatin Remodeling Gene Increases the Diversity of Secondary Metabolites Produced by Colletotrichum higginsianum” (2019).
In brackets after ≈: the same amount, converted by molar mass.

Assays:
[1] = target: Collagenase (Homo sapiens) (UniProt P08253+P14780+P22894+P45452+P03956); experiment: Inhibition of collagenase (unknown origin) at 200 uM relative to control; assay type: protein assay
Homo sapiens [2] = organism: Homo sapiens; experiment: Inhibition of elastase (unknown origin) at 200 uM relative to control
Micrococcus luteus = experiment: Antibacterial activity against Micrococcus luteus ATCC 10240 by broth microdilution method; assay type: functional
How it was run: (§1)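 Broth microdilution run to CLSI guidelines; read-out is minimal inhibitory concentration (MIC). Chloramphenicol used as reference antibacterial.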

[3] = target: T1, Tyrosinase (Homo sapiens) (UniProt P14679); experiment: Inhibition of tyrosinase (unknown origin) at 200 uM relative to control
T1 sequence (whole entry): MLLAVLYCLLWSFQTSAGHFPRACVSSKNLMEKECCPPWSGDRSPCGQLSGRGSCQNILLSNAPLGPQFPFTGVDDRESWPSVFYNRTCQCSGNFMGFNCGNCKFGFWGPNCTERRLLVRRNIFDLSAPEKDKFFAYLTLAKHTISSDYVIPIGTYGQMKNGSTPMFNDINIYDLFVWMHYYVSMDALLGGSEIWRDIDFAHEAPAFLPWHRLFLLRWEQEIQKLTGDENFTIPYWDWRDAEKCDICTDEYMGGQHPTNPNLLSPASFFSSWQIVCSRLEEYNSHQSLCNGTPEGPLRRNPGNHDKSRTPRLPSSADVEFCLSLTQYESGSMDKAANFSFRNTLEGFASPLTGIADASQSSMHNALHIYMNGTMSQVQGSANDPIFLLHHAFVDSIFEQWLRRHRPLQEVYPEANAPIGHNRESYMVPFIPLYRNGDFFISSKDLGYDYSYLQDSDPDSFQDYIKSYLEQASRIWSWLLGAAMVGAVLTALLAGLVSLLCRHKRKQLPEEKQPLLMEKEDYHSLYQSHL

Botrytis cinerea = experiment: Antifungal activity against Botrytis cinerea B05.10 by EUCAST method; assay type: functional
How it was run: (§2)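 Susceptibility testing by the EUCAST method; read-out is minimal inhibitory concentration (MIC). Amphotericin B used as reference antifungal.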

Escherichia coli = experiment: Antibacterial activity against Escherichia coli ATCC 25922 by broth microdilution method; assay type: functional; how it was run: as §1
[4] = Antioxidant activity assessed as DPPH radical scavenging activity at 200 uM; assay type: functional
Aspergillus ochraceus = experiment: Antifungal activity against Aspergillus ochraceus ATCC 1009 by EUCAST method; assay type: functional; how it was run: as §2
Homo sapiens [5] = organism: Homo sapiens; experiment: Inhibition of hyaluronidase (unknown origin) at 200 uM relative to control
Rhizopus arrhizus = experiment: Antifungal activity against Rhizopus oryzae ATCC 11145 by EUCAST method; assay type: functional; how it was run: as §2
Bacillus spizizenii = experiment: Antibacterial activity against Bacillus subtilis ATCC 6633 by broth microdilution method; assay type: functional; how it was run: as §1

Row | Structure (SMILES) | inhibition [1] [%] | inhibition (Homo sapiens [2]) [%] | MIC (Micrococcus luteus) [µM] | inhibition [3] [%] | MIC (Botrytis cinerea) [µM] | MIC (Escherichia coli) [µM] | inhibition [4] [%] | MIC (Aspergillus ochraceus) [µM] | inhibition (Homo sapiens [5]) [%] | MIC (Rhizopus arrhizus) [µM] | MIC (Bacillus spizizenii) [µM]
1 | CO[C@@H]1[C@@H](O)[C@H](O)[C@H](OC(=O)C2=CC[C@H](C(C)C)[C@H]3C=C(C)CC[C@@H]23)[C@H](OC)[C@H]1O | < 20 | < 20 | > 225 | < 20 | > 225 | > 225 | < 20 | > 225 | < 20 | > 225 | > 225
2 | C=C1CC[C@@H]2[C@](C)(CC[C@H]3O[C@H](C(C)(C)O)CC[C@@]23C)[C@@H]1Cc1c(O)c(C)c(C)oc1=O | < 20 | < 20 | > 225 | < 20 | > 225 | > 225 | < 20 | > 225 | < 20 | > 225 | > 225
3 | O=C(N[C@H](CO)[C@H](O)c1ccc([N+](=O)[O-])cc1)C(Cl)Cl [CHLORAMPHENICOL] | – | – | 10 (≈ 3.23 µg/mL) | – | – | 10 (≈ 3.23 µg/mL) | – | – | – | – | 10 (≈ 3.23 µg/mL)
4 | C[C@@H]1[C@H](O)[C@@H](C)/C=C/C=C/C=C/C=C/C=C/C=C/C=C/[C@H](O[C@@H]2O[C@H](C)[C@@H](O)[C@H](N)[C@@H]2O)C[C@@H]2O[C@](O)(C[C@@H](O)C[C@@H](O)[C@H](O)CC[C@@H](O)C[C@@H](O)CC(=O)O[C@H]1C)C[C@H](O)[C@H]2C(=O)O [AMPHOTERICIN B] | – | – | – | – | 2 (≈ 1.85 µg/mL) | – | – | 2 (≈ 1.85 µg/mL) | – | 2 (≈ 1.85 µg/mL) | –
5 | CC(C)=CCc1c(O)cc(C)c(C=O)c1O | < 20 | < 20 | > 225 | < 20 | > 225 | > 225 | < 20 | > 225 | < 20 | > 225 | > 225
6 | CC(C)=CCc1c(O)cc(C)c(C(=O)O)c1O | < 20 | < 20 | > 225 | < 20 | > 225 | > 225 | < 20 | > 225 | < 20 | > 225 | > 225
7 | C=C1CC[C@@H]2[C@](C)(CC[C@H]3O[C@@H](C(C)(C)O)CC[C@@]23C)[C@@H]1Cc1c(O)c(C)c(C)oc1=O | < 20 | < 20 | > 225 | < 20 | > 225 | > 225 | < 20 | > 225 | < 20 | > 225 | > 225
